{
  "source": "ChEMBL document CHEMBL1127320",
  "about": "“Dual-action cephalosporins incorporating a 3'-tertiary-amine-linked quinolone” (J Med Chem, 1994)",
  "key": {"Pseudomonas aeruginosa [1]": {"test_system": "Pseudomonas aeruginosa", "experiment": "Tested for its efficacy against systemic murine infection caused by Pseudomonas aeruginosa 8780.", "type": "functional", "summary_of_the_method": "(§1)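 CD1 Swiss albino mice (18-20 g) were infected intraperitoneally with 0.5 mL of diluted culture. Within 5 min they received 1.0 mL test solution subcutaneously at the dorsal neck, in dilutions spanning 250–0.05 mg/kg. P. aeruginosa groups received a second dose at 3 h. Groups were six mice. ED50 was calculated by Reed–Muench interpolation of cumulative survival.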"}, "Klebsiella pneumoniae [2]": {"test_system": "Klebsiella pneumoniae", "experiment": "Tested for its efficacy against systemic murine infection caused by Klebsiella pneumoniae A", "type": "functional", "summary_of_the_method": "as §1"}, "Klebsiella pneumoniae [3]": {"test_system": "Klebsiella pneumoniae", "experiment": "In vitro minimum inhibitory concentration was measured against Klebsiella pneumoniae A strain.", "type": "functional", "summary_of_the_method": "(§2)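 Streptococci were tested on brain heart infusion agar plus 20 units/mL catalase, Proteus on Mueller-Hinton with 3% agar, and others on Mueller-Hinton agar. Inocula were 100-fold-diluted overnight cultures, about 3 × 10^4 CFU/spot, read after overnight incubation at 36 °C.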"}, "Proteus mirabilis [4]": {"test_system": "Proteus mirabilis", "experiment": "In vitro minimum inhibitory concentration was measured against Proteus mirabilis 90 strain.", "type": "functional", "summary_of_the_method": "as §2"}, "Streptococcus pneumoniae [5]": {"test_system": "Streptococcus pneumoniae", "experiment": "Tested for its efficacy against systemic murine infection caused by Streptococcus pneumoniae 6301.", "type": "functional", "summary_of_the_method": "as §1"}, "[6]": {"experiment": "Half life was measured as degradation by HPLC analysis.", "type": "ADME"}, "[7]": {"test_system": "Penicillin-binding protein 3 (Escherichia coli)", "experiment": "Affinity for penicillin binding protein 3 of Escherichia coli UB1005 (DC0) was evaluated.", "parameters": "unit not given here"}, "Serratia marcescens [8]": {"test_system": "Serratia marcescens", "experiment": "Tested for its efficacy against systemic murine infection caused by Serratia marcescens SM.", "type": "functional", "summary_of_the_method": "as §1"}, "Escherichia coli [9]": {"test_system": "Escherichia coli", "experiment": "Minimum inhibitory concentration for DC2, a permeability mutant", "summary_of_the_method": "as §2, with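 “MICs were determined by agar dilution with 2-fold dilutions giving final 128–0.0156 µg/mL, extended to 0.000977 µg/mL where needed. Streptococci” for “Streptococci”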"}, "[10]": {"target": "T1, Peptidoglycan D,D-transpeptidase MrdA (Escherichia coli K-12) (UniProt P0AD65)", "T1 sequence (whole entry)": "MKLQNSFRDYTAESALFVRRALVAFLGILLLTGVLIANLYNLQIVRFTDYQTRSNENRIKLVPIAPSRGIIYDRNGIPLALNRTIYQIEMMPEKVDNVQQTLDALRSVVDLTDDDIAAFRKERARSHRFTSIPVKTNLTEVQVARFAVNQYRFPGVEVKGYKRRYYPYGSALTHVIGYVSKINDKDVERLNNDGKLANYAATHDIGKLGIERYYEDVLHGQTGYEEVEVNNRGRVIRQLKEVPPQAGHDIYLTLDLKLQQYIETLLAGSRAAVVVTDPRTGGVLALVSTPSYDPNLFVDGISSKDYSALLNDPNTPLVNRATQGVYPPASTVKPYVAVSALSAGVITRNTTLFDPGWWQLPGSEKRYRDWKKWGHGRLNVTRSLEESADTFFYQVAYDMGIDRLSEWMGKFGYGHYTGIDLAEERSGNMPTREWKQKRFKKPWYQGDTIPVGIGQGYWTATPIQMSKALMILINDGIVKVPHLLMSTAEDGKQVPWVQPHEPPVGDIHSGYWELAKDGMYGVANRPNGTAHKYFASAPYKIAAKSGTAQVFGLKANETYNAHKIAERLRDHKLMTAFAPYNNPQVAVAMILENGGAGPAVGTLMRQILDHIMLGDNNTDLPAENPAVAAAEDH", "experiment": "Affinity for penicillin binding protein 2 of Escherichia coli UB1005 (DC0) was evaluated.", "parameters": "unit not given here", "summary_of_the_method": "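Solubilised membranes from sonicated E. coli UB1005 served as the binding-protein source. Binding was read as inhibition of [14C]penicillin G binding.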"}, "Escherichia coli [11]": {"test_system": "Escherichia coli", "experiment": "In vitro minimum inhibitory concentration was measured against Escherichia coli TEM-1 (Beta lactamase producer) strain.", "type": "functional", "summary_of_the_method": "as §2"}, "Streptococcus pneumoniae [12]": {"test_system": "Streptococcus pneumoniae", "experiment": "Bacterial challenge for systemic murine infection against Streptococcus pneumoniae 6301", "type": "functional"}, "Proteus vulgaris": {"test_system": "Proteus vulgaris", "experiment": "In vitro minimum inhibitory concentration was measured against Proteus vulgaris 1028BC (beta lactamase producer) strain.", "type": "functional", "summary_of_the_method": "as §2"}, "Streptococcus pneumoniae [13]": {"test_system": "Streptococcus pneumoniae", "experiment": "In vitro minimum inhibitory concentration was measured against Streptococcus pneumoniae 6301 strain", "type": "functional", "summary_of_the_method": "as §2"}, "Enterobacter cloacae [14]": {"test_system": "Enterobacter cloacae", "experiment": "Tested for its efficacy against systemic murine infection caused by Enterobacter cloacae 5699.", "type": "functional"}, "Staphylococcus aureus [15]": {"test_system": "Staphylococcus aureus", "experiment": "Tested for its efficacy against systemic murine infection caused by Staphylococcus aureus smith.", "type": "functional", "summary_of_the_method": "as §1"}, "Pseudomonas aeruginosa [16]": {"test_system": "Pseudomonas aeruginosa", "experiment": "In vitro minimum inhibitory concentration was measured against Pseudomonas aeruginosa 8780 strain.", "type": "functional", "summary_of_the_method": "as §2"}, "Klebsiella pneumoniae [17]": {"test_system": "Klebsiella pneumoniae", "experiment": "Bacterial challenge for systemic murine infection against Klebsiella pneumoniae A", "type": "functional", "summary_of_the_method": "(§3)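 Mouse protection test in CD1 Swiss albino mice (18-20 g). Mice were infected intraperitoneally with 0.5 mL of diluted bacterial suspension. A single subcutaneous dose at the dorsal neck base was given within 5 min, with doses from 250 to 0.05 mg/kg. Six mice per group were used. ED50 was obtained by the Reed-Muench method.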"}, "Enterobacter cloacae [18]": {"test_system": "Enterobacter cloacae", "experiment": "Bacterial challenge for systemic murine infection against Enterobacter cloacae 5699", "type": "functional", "summary_of_the_method": "as §3"}, "Streptococcus pyogenes [19]": {"test_system": "Streptococcus pyogenes", "experiment": "In vitro minimum inhibitory concentration was measured against Streptococcus pyogenes 4 strain.", "type": "functional", "summary_of_the_method": "as §2"}, "Serratia marcescens [20]": {"test_system": "Serratia marcescens", "experiment": "tested for its efficacy against systemic murine infection caused by Serratia marcescens SM.", "type": "functional", "summary_of_the_method": "as §1"}, "Streptococcus pyogenes [21]": {"test_system": "Streptococcus pyogenes", "experiment": "In vitro minimum inhibitory concentration was measured against Streptococcus pyogenes 4 strain.; (</=)", "type": "functional", "summary_of_the_method": "as §2, with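 “MICs were determined by agar dilution with 2-fold dilutions giving final 128–0.0156 µg/mL, extended to 0.000977 µg/mL where needed. Streptococci” for “Streptococci”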"}, "Klebsiella pneumoniae [22]": {"test_system": "Klebsiella pneumoniae", "experiment": "tested for its efficacy against systemic murine infection caused by Klebsiella pneumoniae A", "type": "functional", "summary_of_the_method": "as §1"}, "Proteus mirabilis [23]": {"test_system": "Proteus mirabilis", "experiment": "In vitro minimum inhibitory concentration was measured against Proteus mirabilis 90 strain.; (</=)", "type": "functional", "summary_of_the_method": "as §2, with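 “MICs were determined by agar dilution with 2-fold dilutions giving final 128–0.0156 µg/mL, extended to 0.000977 µg/mL where needed. Streptococci” for “Streptococci”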"}, "Pseudomonas aeruginosa [24]": {"test_system": "Pseudomonas aeruginosa", "experiment": "tested for its efficacy against systemic murine infection caused by Pseudomonas aeruginosa 8780."}, "Streptococcus pneumoniae [25]": {"test_system": "Streptococcus pneumoniae", "experiment": "tested for its efficacy against systemic murine infection caused by Streptococcus pneumoniae 6301.", "type": "functional", "summary_of_the_method": "as §1"}, "Staphylococcus aureus [26]": {"test_system": "Staphylococcus aureus", "experiment": "tested for its efficacy against systemic murine infection caused by Staphylococcus aureus smith.", "type": "functional", "summary_of_the_method": "as §1"}, "Streptococcus pneumoniae [27]": {"test_system": "Streptococcus pneumoniae", "experiment": "In vitro minimum inhibitory concentration was measured against Streptococcus pneumoniae 6301 strain.; (</=)", "type": "functional", "summary_of_the_method": "as §2, with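 “MICs were determined by agar dilution with 2-fold dilutions giving final 128–0.0156 µg/mL, extended to 0.000977 µg/mL where needed. Streptococci” for “Streptococci”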"}, "Enterobacter cloacae [28]": {"test_system": "Enterobacter cloacae", "experiment": "tested for its efficacy against systemic murine infection caused by Enterobacter cloacae 5699.", "type": "functional", "summary_of_the_method": "as §1"}},
  "data": [
    {"smiles": "CO/N=C(\\C(=O)N[C@@H]1C(=O)N2C(C(=O)O)=C(CN3CCN(c4cc5c(cc4F)c(=O)c(C(=O)O)cn5C4CC4)CC3)CS[C@H]12)c1csc(N)n1", "values": [
      {"measurement": "ED50", "setting": "Pseudomonas aeruginosa [1]", "value": 38, "unit": "mg/kg"},
      {"measurement": "ED50", "setting": "Klebsiella pneumoniae [2]", "value": 25, "unit": "mg/kg"},
      {"measurement": "MIC", "setting": "Klebsiella pneumoniae [3]", "value": 1, "unit": "µg/mL"},
      {"measurement": "MIC", "setting": "Proteus mirabilis [4]", "value": 2, "unit": "µg/mL"},
      {"measurement": "ED50", "setting": "Streptococcus pneumoniae [5]", "value": 54, "unit": "mg/kg"},
      {"measurement": "half-life", "setting": "[6]", "value": 6, "unit": "days"},
      {"measurement": "Binding affinity", "setting": "[7]", "value": 0.5},
      {"measurement": "ED50", "setting": "Serratia marcescens [8]", "value": 25, "unit": "mg/kg"},
      {"measurement": "MIC", "setting": "Escherichia coli [9]", "value": 0.063, "unit": "µg/mL"},
      {"measurement": "Binding affinity", "setting": "[10]", "value": 100},
      {"measurement": "MIC", "setting": "Escherichia coli [11]", "value": 0.25, "unit": "µg/mL"},
      {"measurement": "LD50", "setting": "Streptococcus pneumoniae [12]", "value": ">10000"},
      {"measurement": "MIC", "setting": "Proteus vulgaris", "value": 0.25, "unit": "µg/mL"},
      {"measurement": "MIC", "setting": "Streptococcus pneumoniae [13]", "value": 0.063, "unit": "µg/mL"},
      {"measurement": "ED50", "setting": "Enterobacter cloacae [14]", "value": 14, "unit": "mg/kg"},
      {"measurement": "ED50", "setting": "Staphylococcus aureus [15]", "value": "> 100", "unit": "mg/kg"},
      {"measurement": "MIC", "setting": "Pseudomonas aeruginosa [16]", "value": 8, "unit": "µg/mL"},
      {"measurement": "LD50", "setting": "Klebsiella pneumoniae [17]", "value": ">10000"},
      {"measurement": "LD50", "setting": "Enterobacter cloacae [18]", "value": 7055},
      {"measurement": "MIC", "setting": "Streptococcus pyogenes [19]", "value": 0.063, "unit": "µg/mL"}
    ]},
    {"smiles": "CO/N=C(\\C(=O)N[C@@H]1C(=O)N2C(C(=O)O)=C(COC(C)=O)CS[C@H]12)c1csc(N)n1", "note": "[CEFOTAXIME]", "values": [
      {"measurement": "MIC", "setting": "Klebsiella pneumoniae [3]", "value": 0.031, "unit": "µg/mL"},
      {"measurement": "MIC", "setting": "Escherichia coli [9]", "value": "< 0.016", "unit": "µg/mL"},
      {"measurement": "Binding affinity", "setting": "[10]", "value": 100},
      {"measurement": "ED50", "setting": "Serratia marcescens [20]", "value": "< 25", "unit": "mg/kg"},
      {"measurement": "MIC", "setting": "Streptococcus pyogenes [21]", "value": "≤ 0.016", "unit": "µg/mL"},
      {"measurement": "ED50", "setting": "Klebsiella pneumoniae [22]", "value": 45, "unit": "mg/kg"},
      {"measurement": "MIC", "setting": "Escherichia coli [11]", "value": 0.063, "unit": "µg/mL"},
      {"measurement": "MIC", "setting": "Proteus mirabilis [23]", "value": "< 0.016", "unit": "µg/mL"},
      {"measurement": "LD50", "setting": "Streptococcus pneumoniae [12]", "value": 69},
      {"measurement": "MIC", "setting": "Proteus vulgaris", "value": "> 128", "unit": "µg/mL"},
      {"measurement": "ED50", "setting": "Pseudomonas aeruginosa [24]", "value": "> 250", "unit": "mg/kg"},
      {"measurement": "MIC", "setting": "Pseudomonas aeruginosa [16]", "value": 16, "unit": "µg/mL"},
      {"measurement": "ED50", "setting": "Streptococcus pneumoniae [25]", "value": 69, "unit": "mg/kg"},
      {"measurement": "LD50", "setting": "Klebsiella pneumoniae [17]", "value": 45},
      {"measurement": "ED50", "setting": "Staphylococcus aureus [26]", "value": 6, "unit": "mg/kg"},
      {"measurement": "LD50", "setting": "Enterobacter cloacae [18]", "value": 50},
      {"measurement": "MIC", "setting": "Streptococcus pneumoniae [27]", "value": "< 0.016", "unit": "µg/mL"},
      {"measurement": "ED50", "setting": "Enterobacter cloacae [28]", "value": 50, "unit": "mg/kg"}
    ]}
  ]
}
